Screening results (PubChem)
TRPC6 inh: inhibitors of mouse TRPC6 channel; Q61143; AID 2553; B-score at 10 µM; HEK293-TRPC6, membrane potential dye, ACh-evoked depolarization; hits give low values; 1.1% of 310,000 active;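 active = B-score under library mean minus 3 SD, initial fluorescence not abnormally high, positive integrated signal ratio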;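 also: B-score derived from integrated fluorescence ratio over the kinetic read; more negative B-score means stronger inhibition of depolarization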
TRPC4 agonist: TRPC4 (mouse) channel activation; Q9QUQ5; HEK293 TRPC4beta/mu-opioid, Fluo4 calcium fluorescence; hits give high values; B-score at 10 µM; 0.49% of 310,000 active;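 active = B-score above 5 SD of library B-scores, and initial fluorescence ratio not above library mean plus 5 SD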;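 also: positive B-score marks a calcium rise read as TRPC4 activation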
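Assay system: HEK293 stable line with TRPC4beta plus mu-opioid receptor; schedule: 45 min room-temperature Fluo4 loading, 110 s read; technique: kinetic Fluo4 calcium fluorescence; evaluation: integrated baseline-normalised fluorescence ratio, converted to per-well B score; controls: buffer (low) and maximal DAMGO (high)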
TRPC4 inh: inhibitors of mouse TRPC4 channel; Q9QUQ5; HEK293 TRPC4beta/mu-opioid, DAMGO-evoked Fluo4 calcium flux; hits give low values; B-score at 10 µM; 0.39% of 300,000 active; AID 2247;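 active = B-score over 3 SD under the library average, no early fluorescence shift, positive overall ratio signal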
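Test system – stable TRPC4beta/mu-opioid receptor HEK293 cells · Probe or stimulus – DAMGO, a submaximal dose followed by a maximal one · Dosing – one concentration per compound · Signal – Fluo4 calcium fluorescence by kinetic imaging, 5 s 1 Hz baseline · Evaluation – per-well B score of integrated baseline-normalized Fluo4 ratio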
TRPC4 PAM: TRPC4 (mouse) allosteric potentiation; HEK293 TRPC4beta/mu-opioid, DAMGO EC20, Fluo-4 Ca2+ flux; hits give high values; B-score at 10 µM; 0.42% of 310,000 active; AID 2227;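 active = B-score of calcium response area above 5 SD of library B-scores, with initial fluorescence ratio within 5 SD of library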;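 also: B-score of integrated fluorescence ratio over time as area under calcium response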
TRPC6 activator: activators of mouse TRPC6 channel | AID 2550 | 0.13% of 310,000 active | HEK293-TRPC6 membrane potential dye fluorescence; hits give high values | Q61143 | B-score at 10 µM;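 active = B-score of the integrated fluorescence ratio above library mean plus 3 SD, and starting fluorescence ratio within library mean plus 5 SD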;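 also: higher score means more depolarization so channel activation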
TRPC4 sel inh 2: second selectivity test of TRPC6 inhibitors: effect on mouse TRPC4; inhibition, % at 10 µM; HEK293 TRPC4/MOR, membrane potential dye fluorescence; channel activated by saturating DAMGO dose; 42% of 920 active; shares compounds with TRPC6 inh;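 active = compounds whose fluorescence signal differed from control wells by over 3 SD, either direction, in both duplicate plates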
TRPC4 spec: selectivity of TRPC6 inhibitors: effect on mouse TRPC4; AID 2777; 61% of 920 active; shares compounds with TRPC6 inh; HEK293 TRPC4/mu-opioid, membrane potential fluorescence; activity change, negative = inhibition, % at 10 µM;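 active = rise or fall in signal beyond 3 SD of buffer-only wells in both replicate plates, either sign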;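 also: integrated kinetic ratio of fluorescence range over baseline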
HEK293 MPD ctr 2-1: parental HEK293 nonspecific activity of TRPC6 inhibitors, second screen. shares compounds with TRPC6 inh. parental HEK293 membrane potential dye fluorescence; maximal acetylcholine challenge after compound addition. signal change vs control, % at 10 µM. 31% of 920 active. AID 2779;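 active = membrane potential signal moving either way by over 3 SD of the maximum-effect control, in both duplicate plates, meaning non-specific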
HEK293 MPD ctr-1: counter-screen for TRPC6 inhibitors: effect in parental HEK293 cells; parental HEK293 membrane potential dye fluorescence; shares compounds with TRPC6 inh; membrane potential signal change, % at 10 µM; 60% of 920 active;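 active = membrane potential signal shifting up or down by more than 3 SD of buffer-only wells, on both duplicate plates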
HEK293 MPD ctr-2: checks TRPC6 modulator effects in parental HEK293 cells | shares compounds with TRPC6 inh | membrane potential dye fluorescence | membrane potential signal change, % at 10 µM | 51% of 2,400 active;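 active = membrane potential signal moves up or down beyond 5 SD from buffer-only wells, on both duplicate plates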
HEK293 MPD ctr 2-2: parental HEK293 nonspecific activity of TRPC6 modulators, second screen. membrane potential dye fluorescence; after compound, maximal acetylcholine stimulation. 14% of 2,400 active. shares compounds with TRPC6 inh. inhibition, % at 10 µM. AID 488926;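 active = membrane potential signal drops by more than 5 SD from the mean control signal, in both duplicate plates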;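 also: plate controls were acetylcholine ECmax control wells for no effect and buffer only wells for full effect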
TRPC4 ctr mod: mouse TRPC4 off-target activity of TRPC6 modulators; shares compounds with TRPC6 inh; HEK293 TRPC4/mu-opioid, membrane potential fluorescence; percent change from control (negative = decrease, positive = increase), % at 10 µM; 69% of 2,400 active; AID 488927;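 active = membrane potential signal moved up or down beyond 5 SD of buffer control wells, in both duplicate plates, actives on both sides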;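 also: plate controls were assay buffer wells for no effect and DAMGO maximal-effect wells for full effect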
TRPC4 ctr inh 2: mouse TRPC4 off-target activity of TRPC6 modulators, second screen. shares compounds with TRPC6 inh. HEK293 TRPC4/mu-opioid, membrane potential dye fluorescence; stimulated with maximal-effect DAMGO. inhibition, % at 10 µM. 55% of 2,400 active. AID 488928;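 active = drop in membrane potential signal beyond 5 SD of the control wells in both duplicate plates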;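 also: TRPC4 counter screen for TRPC6 hits run under conditions tuned for TRPC6 not TRPC4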
TRPC6 inh conf: confirmation of mouse TRPC6 inhibitors; shares compounds with TRPC6 inh; HEK293-TRPC6, membrane potential dye, ACh-evoked depolarization; inhibition, % at 10 µM; 43% of 3,300 active; AID 488960;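 active = fluorescence ratio falls more than 5 SD below the full-stimulation control mean, in both duplicate runs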;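 also: integrated fluorescence ratio of peak minus minimum over baseline after agonist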
TRPC6 act conf: confirmation of mouse TRPC6 activators | shares compounds with TRPC6 inh | HEK293-TRPC6 membrane potential dye fluorescence, FDSS | activation, % at 10 µM | 11% of 2,800 active;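 active = ratio signal rise beyond 5 SD above unstimulated control wells' mean, seen in both duplicate runs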;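 also: plate controls were buffer EC0 wells for no effect and acetylcholine ECmax response for full effect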
* marks the source's active call; other numbers are inactive results. Sampled rows, rich in hits. Any-hit rate of the full collection: about 2.3%.

What do the screens show for `CCOC(=O)Nc1ccc2c(c1)N(C(=O)CCN1CCN(C)CC1)c1ccccc1S2`?
TRPC6 inh: inactive; TRPC4 agonist: inactive; TRPC4 inh: inactive; TRPC4 PAM: inactive; TRPC6 activator: inactive

How did OC[C@@H](O)C1OC2NC(=S)OC2C1O (stereo partly specified) do in these assays?
TRPC6 inh: inactive; TRPC4 agonist: inactive; TRPC4 inh: inactive; TRPC4 PAM: inactive; TRPC6 activator: inactive

Results for O=C(CC12CC3CC(CC(C3)C1)C2)NC(Cc1ccccc1)C(=O)O (stereo unspecified) ?
TRPC6 inh: inactive; TRPC4 agonist: inactive; TRPC4 inh: inactive; TRPC4 PAM: inactive; TRPC6 activator: inactive

How did CCc1nnc(NC(=O)CSc2nnc(-c3ccccc3OC)n2-c2ccccc2)s1 do in these assays?
TRPC6 inh: inactive; TRPC4 agonist: inactive; TRPC4 inh: inactive; TRPC4 PAM: inactive; TRPC6 activator: 12*; HEK293 MPD ctr-2: 182.5%*; HEK293 MPD ctr 2-2: inactive; TRPC4 ctr mod: 40.5%*; TRPC4 ctr inh 2: inactive; TRPC6 inh conf: inactive; TRPC6 act conf: 54.5%*

How did NC(N)=Nc1nc(-c2ccccc2)c2ccccc2n1 do in these assays?
TRPC6 inh: -5.43*; TRPC4 agonist: inactive; TRPC4 inh: inactive; TRPC4 PAM: inactive; TRPC6 activator: inactive; HEK293 MPD ctr-2: -174.5%*; HEK293 MPD ctr 2-2: inactive; TRPC4 ctr mod: -30.0%*; TRPC4 ctr inh 2: 33.0%*; TRPC6 inh conf: inactive; TRPC6 act conf: inactive

How did CCOc1ccccc1CNC(=O)c1ccc2nc(N3CCOCC3)sc2c1 do in these assays?
TRPC6 inh: inactive; TRPC4 agonist: inactive; TRPC4 inh: inactive; TRPC4 PAM: inactive; TRPC6 activator: inactive

What do the screens show for `Cc1ccc(C(=O)C[n+]2cc(-c3ccc(C)cc3)n3c2CCCCC3)cc1`?
TRPC6 inh: -5.44*; TRPC4 agonist: inactive; TRPC4 inh: inactive; TRPC4 PAM: inactive; TRPC6 activator: 11.6*; HEK293 MPD ctr-2: 265.0%*; HEK293 MPD ctr 2-2: inactive; TRPC4 ctr mod: 48.5%*; TRPC4 ctr inh 2: 42.0%*; TRPC6 inh conf: 51.0%*; TRPC6 act conf: 90.0%*

How did Cc1cc(S(=O)(=O)NCc2ccccc2)ccc1OCC(=O)N1CCCC1 do in these assays?
TRPC6 inh: inactive; TRPC4 agonist: inactive; TRPC4 inh: inactive; TRPC4 PAM: inactive; TRPC6 activator: inactive

What do the screens show for `O=C(c1cccc(C(=O)N2CCN(c3ccccc3F)CC2)n1)N1CCN(c2ccccc2F)CC1`?
TRPC6 inh: -10.4*; TRPC4 agonist: inactive; TRPC4 inh: inactive; TRPC4 PAM: inactive; TRPC6 activator: 12.3*; HEK293 MPD ctr-2: 141.5%*; HEK293 MPD ctr 2-2: inactive; TRPC4 ctr mod: 29.0%*; TRPC4 ctr inh 2: 64.0%*; TRPC6 inh conf: 88.0%*; TRPC6 act conf: 129.5%*

Results for CSc1nnc(C2CCN(CC(=O)Nc3ccccc3N3CCOCC3)CC2)n1C ?
TRPC6 inh: inactive; TRPC4 agonist: inactive; TRPC4 inh: inactive; TRPC4 PAM: inactive; TRPC6 activator: inactive

How did COc1ccc(OCC(O)Cn2c(=N)n(Cc3ccccc3)c3ccccc32)cc1 (stereo unspecified) do in these assays?
TRPC6 inh: inactive; TRPC4 agonist: inactive; TRPC4 inh: inactive; TRPC4 PAM: inactive; TRPC6 activator: inactive

What do the screens show for `CC1CCN(S(=O)(=O)c2ccc3c(ccn3CCC(=O)N3CCCCC3)c2)CC1`?
TRPC6 inh: -6.18*; TRPC4 agonist: inactive; TRPC4 inh: inactive; TRPC4 PAM: inactive; TRPC6 activator: inactive; HEK293 MPD ctr-2: inactive; HEK293 MPD ctr 2-2: inactive; TRPC4 ctr mod: 9.5%*; TRPC4 ctr inh 2: inactive; TRPC6 inh conf: 78.5%*

Results for Cc1noc(C)c1CCC(=O)N1CCCC(CCC(=O)NCc2ccccc2F)C1 (stereo unspecified) ?
TRPC6 inh: inactive; TRPC4 agonist: inactive; TRPC4 inh: inactive; TRPC4 PAM: inactive; TRPC6 activator: inactive

How did O=C(O)C1CCC(Cn2c(SCc3cc(=O)n4cc(Cl)ccc4n3)nc3ccsc3c2=O)CC1 (stereo unspecified) do in these assays?
TRPC6 inh: inactive; TRPC4 agonist: inactive; TRPC4 inh: inactive; TRPC4 PAM: inactive; TRPC6 activator: inactive

How did COc1nc(N(c2ccccc2)c2ccccc2)nc(-n2ccnc2)n1 do in these assays?
TRPC6 inh: inactive; TRPC4 agonist: inactive; TRPC4 inh: inactive; TRPC4 PAM: inactive; TRPC6 activator: 11.5*; HEK293 MPD ctr-2: 372.5%*; HEK293 MPD ctr 2-2: 59.0%*; TRPC4 ctr mod: 64.0%*; TRPC4 ctr inh 2: inactive; TRPC6 inh conf: inactive; TRPC6 act conf: 132.5%*

What do the screens show for `O=C(C[n+]1cc(-c2ccc(F)cc2)n2c1CCC2)N1c2ccccc2Sc2ccccc21`?
TRPC6 inh: -7.94*; TRPC4 agonist: inactive; TRPC4 inh: inactive; TRPC4 PAM: inactive; TRPC6 activator: inactive; HEK293 MPD ctr-2: inactive; HEK293 MPD ctr 2-2: inactive; TRPC4 ctr mod: inactive; TRPC4 ctr inh 2: inactive; TRPC6 inh conf: 70.0%*; TRPC6 act conf: inactive
